Here are results for 68 compounds from ChEMBL document CHEMBL1136659, “Benzamide derivatives as blockers of Kv1.3 ion channel” (Bioorg Med Chem Lett, 2003).

In assay [1] the target is T1, Potassium voltage-gated channel subfamily A member 3 (Homo sapiens, UniProt P22001). Put plainly: Inhibition of Kv1.3 ion channel. Measured in the Rb_Kv assay: [86Rb+] efflux from CHO cells stably transfected with Kv1.3 channel. The assay is classed as functional, cell-based.
In assay [2] the target is T1, Potassium voltage-gated channel subfamily A member 3. Kind of assay: Inhibition of DiTc binding to Kv1.3 channel in human brain membranes. It counts as cell membranes, Membrane.
The target is the same in assay [3]. Put plainly: Inhibition of [86Rb+] efflux from CHO cells stably transfected with Kv1.3 channel. It counts as functional, cell-based.
Assay [4] is described as follows: Inhibition of DiTc binding to Kv1.x channel in human brain membranes. The assay is classed as cell membranes, Membrane. The essentials: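 Displacement of diTC (C20-C29 ditritio-correolide) binding to human brain membranes carrying Kv1.x channels, primarily heteromultimeric Kv1.1/Kv1.2.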

The structures appear in SMILES notation. Bounds are passed on as bounds.

T1 sequence (P22001 whole entry): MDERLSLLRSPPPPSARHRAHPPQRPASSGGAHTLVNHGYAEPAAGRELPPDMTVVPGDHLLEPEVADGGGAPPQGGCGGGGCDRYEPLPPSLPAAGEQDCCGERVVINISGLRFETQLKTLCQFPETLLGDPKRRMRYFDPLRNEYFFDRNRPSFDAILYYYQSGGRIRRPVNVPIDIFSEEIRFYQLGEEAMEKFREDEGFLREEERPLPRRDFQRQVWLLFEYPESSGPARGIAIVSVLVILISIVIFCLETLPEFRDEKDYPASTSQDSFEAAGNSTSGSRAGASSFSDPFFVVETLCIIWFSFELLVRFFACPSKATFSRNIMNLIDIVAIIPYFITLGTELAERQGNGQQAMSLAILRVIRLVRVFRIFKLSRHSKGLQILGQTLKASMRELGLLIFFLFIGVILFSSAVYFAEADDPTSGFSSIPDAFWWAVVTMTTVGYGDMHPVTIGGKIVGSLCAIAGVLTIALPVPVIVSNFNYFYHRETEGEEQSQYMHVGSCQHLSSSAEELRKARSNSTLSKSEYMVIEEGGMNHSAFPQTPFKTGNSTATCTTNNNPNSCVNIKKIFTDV

In the case of `C=CCNC(=O)O[C@H]1CC[C@@](CNC(=O)c2cccc3c2OCC3)(c2ccccc2)CC1`, the midpoint of inhibition in assay [1], the IC50, lay at 3730 nM.
As for `C=CCNC(=O)N[C@H]1CC[C@@](CNC(=O)c2ccccc2OC)(c2ccccc2)CC1`, the IC50 in assay [2] is 29 nM; in assay [3], 150 nM; in assay [4] it was 120 nM.
Compound `COc1ccccc1C(=O)NC[C@]1(c2ccccc2)CC[C@@H](NC(=O)c2ccccc2)CC1` displayed an IC50 in assay [1] of 1560 nM.
`C=CCN(C)C(=O)O[C@H]1CC[C@@](CNC(=O)c2ccccc2OC)(c2ccccc2)CC1` yielded an IC50 in assay [1] of 320 nM.
For the compound `COc1ccccc1C(=O)NC[C@]1(c2ccccc2)CC[C@@H](OC(=O)NCCO)CC1`, the IC50 in assay [1] came out at 310 nM.
Still for that read-out and setting: the same measure for `COCCCNC(=O)O[C@H]1CC[C@](CNC(=O)c2ccccc2OC)(c2ccccc2)CC1`: 130 nM.
In the case of `O=C1CCC(CNC(=O)c2ccccc2)(c2ccccc2)CC1`, the IC50 in assay [1] is greater than 30000 nM.
For `C=CCNC(=O)O[C@H]1CC[C@](CNC(=O)c2ccccc2OC)(c2ccccc2)CC1`, the IC50 in assay [2] came out at 140 nM; in assay [3], 130 nM; in assay [4] it was 170 nM.
In the case of `COc1ccccc1C(=O)NC[C@]1(c2ccccc2)CC[C@H](NC(=O)CCc2ccccc2)CC1`, the IC50 in assay [1] worked out at 120 nM.
As to `COc1ccccc1C(=O)NC[C@]1(c2ccccc2)CC[C@@H](NC(=O)c2cccc(Br)c2)CC1`, the IC50 in assay [1] was greater than 30000 nM.
For the compound `COc1ccccc1C(=O)NC[C@]1(c2ccccc2)CC[C@H](NC(=O)c2ccccc2)CC1`, in assay [1], the IC50 came to 75 nM.
Compound `COc1cccc(C(=O)NCC2(c3ccccc3)CCC(=O)CC2)c1` gave an IC50 in assay [1] greater than 30000 nM.
`COc1ccccc1C(=O)NCC1CCCCC1` had an IC50 in assay [1] greater than 30000 nM.
Still for that read-out and setting: to `CCCCNC(=O)O[C@H]1CC[C@@](CNC(=O)c2ccccc2OC)(c2ccccc2)CC1` belongs 90 nM.
In assay [1], `COCCNC(=O)O[C@H]1CC[C@@](CNC(=O)c2ccccc2OC)(c2ccccc2)CC1` yielded a half-inhibitory concentration (IC50) of 140 nM.
Still for that read-out and setting: to `COCCCNC(=O)O[C@H]1CC[C@@](CNC(=O)c2ccccc2OC)(c2ccccc2)CC1` belongs 145 nM.
Turning to `C=CCNC(=O)N[C@H]1CC[C@](CNC(=O)c2ccccc2OC)(c2ccccc2)CC1`, the IC50 in assay [2] was determined as 80 nM; in assay [3], 140 nM; in assay [4] it was 125 nM.
`COc1ccccc1C(=O)NC[C@]1(c2ccccc2)CC[C@@H](NC(=O)CCc2ccccc2)CC1` showed an IC50 in assay [1] of 570 nM.
Same read-out and setting: the same measure for `COc1ccccc1C(=O)NC[C@]1(c2ccccc2)CC[C@@H](NC(=O)C=C(C)C)CC1`: 470 nM; for `COc1ccccc1C(=O)NC[C@]1(c2ccccc2)CC[C@@H](OC(=O)NCc2ccccc2)CC1`: 1700 nM.
The compound `COc1ccccc1C(=O)NC[C@]1(c2ccccc2)CC[C@H](OC(=O)NC(C)C)CC1` displayed an IC50 in assay [1] of 130 nM.
Same read-out and setting: the same measure for `CCC(=O)N[C@H]1CC[C@@](CNC(=O)c2ccccc2OC)(c2ccccc2)CC1`: 210 nM; for `COc1ccccc1C(=O)NC[C@]1(c2ccccc2)CC[C@@H](NC(C)=O)CC1`: 470 nM.
With `CCCNC(=O)O[C@H]1CC[C@@](CNC(=O)c2ccccc2OC)(c2ccccc2)CC1`, the IC50 stood at 5 nM in assay [2], 50 nM in assay [3] and 30 nM in assay [4].
In the same order, the values of `CNC(=O)O[C@H]1CC[C@@](CNC(=O)c2ccccc2OC)(c2ccccc2)CC1` are 5 nM, 58 nM and 33 nM.
On to `C=CCN(C)C(=O)O[C@H]1CC[C@](CNC(=O)c2ccccc2OC)(c2ccccc2)CC1`, for which the IC50 in assay [1] amounted to 145 nM.
Compound `COc1ccccc1C(=O)NC[C@]1(c2ccccc2)CC[C@@H](OC(=O)NC(C)C)CC1` registered an IC50 in assay [1] of 75 nM.
Still for that read-out and setting: the same measure for `COc1ccccc1C(=O)NC[C@]1(c2ccccc2)CC[C@@H](NC(=O)SC)CC1`: 150 nM.
Same read-out and setting: the same measure for `COc1ccccc1C(=O)NC[C@]1(c2ccccc2)CC[C@H](OC(=O)NCCO)CC1`: 95 nM; for `CCOc1ccccc1C(=O)NCC1(c2ccccc2)CCC(=O)CC1`: 580 nM; for `C=CCN(C)C(=O)N[C@H]1CC[C@](CNC(=O)c2ccccc2OC)(c2ccccc2)CC1`: 195 nM.
`CNC(=O)O[C@H]1CC[C@](CNC(=O)c2ccccc2OC)(c2ccccc2)CC1`: the IC50 in assay [2] was found to be 99 nM; in assay [3], 150 nM; in assay [4], 104 nM.
`C=C(C)CNC(=O)O[C@H]1CC[C@](CNC(=O)c2ccccc2OC)(c2ccccc2)CC1` yielded an IC50 in assay [1] of 120 nM.
Still for that read-out and setting: to `COc1ccccc1C(=O)NC[C@]1(c2ccccc2)CC[C@H](OC(=O)Nc2ccccc2)CC1` belongs 120 nM; to `COc1ccccc1C(=O)NC[C@]1(c2ccccc2)CC[C@@H](NC(=O)c2ccc(Br)cc2)CC1`, greater than 30000 nM.
On the same count and under the same terms, to `COc1ccccc1C(=O)N(C)CC1(c2ccccc2)CCC(=O)CC1` belongs greater than 30000 nM.
The same measure, in the same setting: to `COCCNC(=O)O[C@H]1CC[C@](CNC(=O)c2ccccc2OC)(c2ccccc2)CC1` belongs 140 nM; to `CCCC(=O)N[C@H]1CC[C@@](CNC(=O)c2ccccc2OC)(c2ccccc2)CC1`, 200 nM.
Turning to `C=CCNC(=O)O[C@H]1CC[C@@](CNC(=O)c2cc(Cl)ccc2OC)(c2ccccc2)CC1`, the IC50 in assay [1] is 230 nM.
For `COc1ccccc1C(=O)NC[C@]1(c2ccccc2)CC[C@H](NC(=O)Cc2ccccc2)CC1`, in assay [1], the midpoint of inhibition, the IC50, lay at 130 nM.
Turning to `CNc1ccccc1C(=O)NCC1(c2ccccc2)CCC(=O)CC1`, half-maximal inhibition in assay [1] (IC50) required 600 nM.
Same read-out and setting: to `COc1ccccc1C(=O)NC[C@]1(c2ccccc2)CC[C@@H](NC(=O)Cc2ccccc2)CC1` belongs 1050 nM; to `COc1ccccc1C(=O)NC[C@]1(c2ccccc2)CC[C@H](OC(=O)NCCCc2ccccc2)CC1`, 535 nM; to `C/C=C/C(=O)N[C@H]1CC[C@](CNC(=O)c2ccccc2OC)(c2ccccc2)CC1`, 100 nM.
In assay [1], `CCCCNC(=O)O[C@H]1CC[C@](CNC(=O)c2ccccc2OC)(c2ccccc2)CC1` yielded an IC50 of 140 nM.
With `C=CCOC(=O)N[C@H]1CC[C@](CNC(=O)c2ccccc2OC)(c2ccccc2)CC1`, the values for the IC50 in assay [2], in assay [3] and in assay [4] were 72 nM, 90 nM and 68 nM, respectively.
In assay [1], `COc1ccccc1C(=O)NC[C@]1(c2ccccc2)CC[C@H](OC(=O)NCCc2ccccc2)CC1` gave an IC50 of 420 nM.
On the same count and under the same terms, the same measure for `COc1ccccc1C(=O)NCC1(c2ccccc2)CCC(=O)CC1`: 200 nM.
Compound `C=CCN(CC=C)C(=O)O[C@H]1CC[C@](CNC(=O)c2ccccc2OC)(c2ccccc2)CC1` showed an IC50 in assay [1] of 205 nM.
Consider `COc1ccc(C(=O)NCC2(c3ccccc3)CCC(=O)CC2)cc1`, for which half-maximal inhibition in assay [1] (IC50) required 10000 nM.
As to `C=CCNC(=O)O[C@H]1CC[C@@](CNC(=O)c2ccccc2OC)(c2ccccc2)CC1`, the IC50 in assay [2] was found to be 18 nM; in assay [3] it was 70 nM; in assay [4], 112 nM.
In assay [1], `C=CCOC(=O)N[C@H]1CC[C@@](CNC(=O)c2ccccc2OC)(c2ccccc2)CC1` registered an IC50 of 242 nM.
On the same count and under the same terms, to `COc1ccccc1C(=O)NC[C@]1(c2ccccc2)CC[C@@H](OC(=O)Nc2ccccc2)CC1` belongs greater than 30000 nM; to `COc1ccccc1C(=O)NC[C@]1(c2ccccc2)CC[C@H](OC(=O)NCc2ccccc2)CC1`, 245 nM; to `COc1ccccc1C(=O)N(C)CC1(c2ccccc2)CCNCC1`, greater than 30000 nM.
Take `COc1ccccc1S(=O)(=O)NCC1(c2ccccc2)CCC(=O)CC1`: the IC50 in assay [1] was greater than 30000 nM.
On the same count and under the same terms, the same measure for `COc1ccccc1C(=O)NC[C@]1(c2ccccc2)CC[C@@H](NC(=O)c2ccccc2Br)CC1`: 2790 nM; for `C=CCNC(=O)O[C@H]1CC[C@@](CNC(=O)c2cc(F)ccc2O)(c2ccccc2)CC1`: 140 nM.
Still for that read-out and setting: to `C=CCNC(=O)O[C@H]1CC[C@@](CNC(=O)c2cccc(Cl)c2OC)(c2ccccc2)CC1` belongs 8380 nM.
For the compound `CCCNC(=O)O[C@H]1CC[C@](CNC(=O)c2ccccc2OC)(c2ccccc2)CC1`, the IC50 stood at 79 nM in assay [2], 100 nM in assay [3] and 76 nM in assay [4].
`C=CCNC(=O)O[C@H]1CC[C@@](CNC(=O)c2cccnc2OC)(c2ccccc2)CC1` had a half-maximal inhibitory concentration (IC50) in assay [1] of 325 nM.
As to `C=CCN(CC=C)C(=O)O[C@H]1CC[C@@](CNC(=O)c2ccccc2OC)(c2ccccc2)CC1`, inhibition in assay [1] was half-maximal at 840 nM (IC50).
The same measure, in the same setting: the same measure for `C=C(C)CNC(=O)O[C@H]1CC[C@@](CNC(=O)c2ccccc2OC)(c2ccccc2)CC1`: 90 nM; for `C/C=C/C(=O)N[C@H]1CC[C@@](CNC(=O)c2ccccc2OC)(c2ccccc2)CC1`: 440 nM.
As to `COC(=O)N[C@H]1CC[C@@](CNC(=O)c2ccccc2OC)(c2ccccc2)CC1`, half-maximal inhibition in assay [1] (IC50) was put at 135 nM.
The compound `O=C1CCC(CNC(=O)c2cccc(Cl)c2)(c2ccccc2)CC1` returned an IC50 in assay [1] of 30000 nM.
Same read-out and setting: to `C=CCOC(=O)O[C@H]1CC[C@](CNC(=O)c2ccccc2OC)(c2ccccc2)CC1` belongs 230 nM; to `C=CCNC(=O)O[C@H]1CC[C@@](CNC(=O)c2cccc(Cl)c2O)(c2ccccc2)CC1`, 7200 nM.

What is called IC50 is the concentration at which inhibition is half-maximal. High values mean lower potency, low ones higher potency.
